How the values were obtained:
Format in all cases: functional
PC-3 = experiment: Antitumor activity against human PC3 cells after 48 hrs by SRB assay; details: PC-3, 48 h
Procedure, shortened: (§1)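 NCI60 panel in RPMI 1640 with 5% FBS and 2 mM L-glutamine. Cells were plated at 5000–40,000/well by doubling time, held 24 h, then time-zero plates were TCA-fixed. Five concentrations (10-fold or half-log dilutions of DMSO stocks) were applied for 48 h at 37 °C, 5% CO2. Cells were fixed with cold TCA (10% final adherent, 16% suspension) and stained with 0.4% SRB. Bound dye was dissolved in 10 mM Tris and read at 515 nm. GI50, TGI and LC50 were calculated per line.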

NCI-H460 = experiment: Antitumor activity against human NCI-H460 cells after 48 hrs by SRB assay; details: NCI-H460, 48 h; procedure, shortened: as §1
CCRF-CEM [1] = experiment: Cytotoxicity against human CCRF-CEM cells assessed as cellular growth at 10 uM after 48 hrs by SRB assay
Procedure, shortened: (§2)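 NCI60 single-dose screen of cells in RPMI 1640 with 5% FBS and 2 mM L-glutamine, preincubated 24 h at 37 °C, 5% CO₂. Cells were then exposed 48 h to compound added from DMSO stock. TCA-fixed, stained with 0.4% SRB in 1% acetic acid, dye solubilised in 10 mM Tris base and read at 515 nm. Growth is given as percent of untreated control.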

IGROV-1 = experiment: Antitumor activity against human IGROV1 cells after 48 hrs by SRB assay; details: IGROV-1, 48 h; procedure, shortened: as §1
EKVX = experiment: Antitumor activity against human EKVX cells after 48 hrs by SRB assay; procedure, shortened: as §1
MDA-MB-468 = experiment: Antitumor activity against human MDA-MB-468 cells after 48 hrs by SRB assay; details: MDA-MB-468, 48 h; procedure, shortened: as §1
OVCAR-5 = experiment: Cytotoxicity against human OVCAR5 cells assessed as cellular growth at 10 uM after 48 hrs by SRB assay
Procedure, shortened: (§3)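 NCI-60 panel lines grown in RPMI 1640 with 5% FBS and 2 mM L-glutamine. Plated at 5000–40,000 cells/well and preincubated 24 h at 37 °C, 5% CO₂, with time-zero plates fixed in TCA. Compounds, dissolved in DMSO and diluted in medium, were applied for 48 h. Cells were TCA-fixed (10% final for adherent, 16% for suspension) and stained with 0.4% SRB in 1% acetic acid. Dye was solubilised in 10 mM Tris base and read at 515 nm; growth was expressed as a percentage of untreated control.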

SK-MEL-2 = experiment: Antitumor activity against human SK-MEL-2 cells after 48 hrs by SRB assay; details: SK-MEL-2, 48 h
Procedure, shortened: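 NCI60 panel cells grown in RPMI 1640 with 5% FBS and 2 mM L-glutamine, plated at 5000–40,000 cells/well and preincubated 24 h at 37 °C, 5% CO₂. Compound was added from DMSO at five concentrations, 10-fold or 1/2 log dilutions, then incubated 48 h.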

786-0 = experiment: Cytotoxicity against human 786-0 cells assessed as cellular growth at 10 uM after 48 hrs by SRB assay; procedure, shortened: as §2
NCI/ADR-RES = experiment: Cytotoxicity against human NCI/ADR-RES cells assessed as cellular growth at 10 uM after 48 hrs by SRB assay; procedure, shortened: as §3
HL-60(TB) = experiment: Antitumor activity against human HL-60(TB) cells after 48 hrs by SRB assay; details: HL-60, 48 h
Procedure, shortened: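 NCI60 screen: cells grown in RPMI 1640 with 5% FBS and 2 mM L-glutamine, plated at 5000–40,000 cells/well by doubling time, preincubated 24 h at 37 °C with 5% CO2. Compounds were diluted from DMSO stocks and given for 48 h, at five concentrations for dose response. A time-zero plate was TCA-fixed. Cells were TCA-fixed, stained with 0.4% SRB and read at 515 nm, with growth expressed relative to untreated controls.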

OVCAR-8 = experiment: Antitumor activity against human OVCAR8 cells after 48 hrs by SRB assay; details: OVCAR-8, 48 h; procedure, shortened: as §1
CCRF-CEM [2] = experiment: Antitumor activity against human CCRF-CEM cells after 48 hrs by SRB assay; procedure, shortened: as §1
MOLT-4 = experiment: Cytotoxicity against human MOLT4 cells assessed as cellular growth at 10 uM after 48 hrs by SRB assay; procedure, shortened: as §3
K562 = experiment: Cytotoxicity against human K562 cells assessed as cellular growth at 10 uM after 48 hrs by SRB assay; procedure, shortened: as §2
NCI-H322M = experiment: Cytotoxicity against human NCI-H322M cells assessed as cellular growth at 10 uM after 48 hrs by SRB assay; procedure, shortened: as §3
NCI-H226 [3] = experiment: Antitumor activity against human NCI-H226 cells after 48 hrs by SRB assay; details: NCI-H226, 48 h; procedure, shortened: as §1
NCI-H226 [4] = experiment: Cytotoxicity against human NCI-H226 cells assessed as cellular growth at 10 uM after 48 hrs by SRB assay; procedure, shortened: as §3
MDA-MB-231 = experiment: Antitumor activity against human MDA-MB-231 cells after 48 hrs by SRB assay; details: MDA-MB-231, 48 h; procedure, shortened: as §1
NCI-H522 = experiment: Antitumor activity against human NCI-H522 cells after 48 hrs by SRB assay; details: NCI-H522, 48 h; procedure, shortened: as §1
[5] = read-out: LC50 (the source's name)
[6] = read-out: pLC50 (the source's name) (converted)

COc1ccc(/C(=C2\O[C@@H]([C@H]3COC(C)(C)O3)[C@H]3OC(C)(C)O[C@@H]23)c2cc(OC)c(OC)c(OC)c2)cc1O
CC50 (PC-3; [5]): > 100 µM | TGI (PC-3; read-out: TGI): > 100 µM | GI50 (PC-3; read-out: pGI50 (converted)): 4.17 µM | CC50 (PC-3; [6]): > 100 µM | TGI (PC-3; read-out: pTGI): > 100 µM | GI50 (NCI-H460; read-out: GI50): 29.3 µM | CC50 (NCI-H460; [5]): > 100 µM | TGI (NCI-H460; read-out: TGI): > 100 µM | GI50 (NCI-H460; read-out: pGI50 (converted)): 29.5 µM | CC50 (NCI-H460; [6]): > 100 µM | TGI (NCI-H460; read-out: pTGI): > 100 µM | Activity (CCRF-CEM [1]): 60.8% | GI50 (IGROV-1; read-out: GI50): 45.1 µM | CC50 (IGROV-1; [5]): > 100 µM | TGI (IGROV-1; read-out: TGI): > 100 µM | GI50 (IGROV-1; read-out: pGI50 (converted)): 44.7 µM | CC50 (IGROV-1; [6]): > 100 µM | TGI (IGROV-1; read-out: pTGI): > 100 µM | GI50 (EKVX; read-out: GI50): 37.4 µM | CC50 (EKVX; [5]): > 100 µM | TGI (EKVX; read-out: TGI): > 100 µM | GI50 (EKVX; read-out: pGI50 (converted)): 37.2 µM | CC50 (EKVX; [6]): > 100 µM | TGI (EKVX; read-out: pTGI): > 100 µM | GI50 (MDA-MB-468; read-out: GI50): 17.8 µM | CC50 (MDA-MB-468; [5]): > 100 µM | TGI (MDA-MB-468; read-out: TGI): 63.6 µM | GI50 (MDA-MB-468; read-out: pGI50 (converted)): 25.7 µM | CC50 (MDA-MB-468; [6]): > 100 µM | TGI (MDA-MB-468; read-out: pTGI (converted)): 63.1 µM | Activity (OVCAR-5): 92.89% | GI50 (SK-MEL-2): 1.53 µM | TGI (SK-MEL-2): 4.12 µM | CC50 (SK-MEL-2; [5]): 24.1 µM | Activity (786-0): 86.28% | Activity (NCI/ADR-RES): -10.52% | GI50 (HL-60(TB); read-out: GI50): 6.48 µM | CC50 (HL-60(TB); [5]): > 100 µM | TGI (HL-60(TB); read-out: TGI): 56.8 µM | GI50 (HL-60(TB); read-out: pGI50 (converted)): 1.62 µM | CC50 (HL-60(TB); [6]): > 100 µM | TGI (HL-60(TB); read-out: pTGI (converted)): 56.2 µM | GI50 (OVCAR-8; read-out: GI50): 6.56 µM | CC50 (OVCAR-8; [5]): > 100 µM | TGI (OVCAR-8; read-out: TGI): > 100 µM | GI50 (OVCAR-8; read-out: pGI50 (converted)): 8.51 µM | CC50 (OVCAR-8; [6]): > 100 µM | TGI (OVCAR-8; read-out: pTGI): > 100 µM | GI50 (CCRF-CEM [2]; read-out: GI50): 5.45 µM | CC50 (CCRF-CEM [2]; [5]): > 100 µM | TGI (CCRF-CEM [2]; read-out: TGI): > 100 µM | GI50 (CCRF-CEM [2]; read-out: pGI50 (converted)): 5.5 µM | CC50 (CCRF-CEM [2]; [6]): > 100 µM | TGI (CCRF-CEM [2]; read-out: pTGI): > 100 µM | Activity (MOLT-4): 60.46% | Activity (K562): 10.18% | Activity (NCI-H322M): 91.51% | GI50 (NCI-H226 [3]; read-out: GI50): 64.7 µM | CC50 (NCI-H226 [3]; [5]): > 100 µM | TGI (NCI-H226 [3]; read-out: TGI): > 100 µM | GI50 (NCI-H226 [3]; read-out: pGI50 (converted)): 64.6 µM | CC50 (NCI-H226 [3]; [6]): > 100 µM | TGI (NCI-H226 [3]; read-out: pTGI (converted)): > 100 µM | Activity (NCI-H226 [4]): 112.98% | GI50 (MDA-MB-231): 6.28 µM | TGI (MDA-MB-231): 69.7 µM | CC50 (MDA-MB-231; [5]): > 100 µM | GI50 (NCI-H522): 2.95 µM | TGI (NCI-H522): 7.54 µM | CC50 (NCI-H522; [5]): 85.6 µM

— ChEMBL document CHEMBL1828575, “Design, synthesis and antiproliferative activities of biarylolefins based on polyhydroxylated and carbohydrate scaffolds” (Eur J Med Chem, 2011)
